Source: ChEMBL document CHEMBL3351277, “Discovery and structure-activity relationship studies of irreversible benzisothiazolinone-based inhibitors against Staphylococcus aureus sortase A transpeptidase” (Bioorg Med Chem, 2014)
Values after ≈ are worked out from the molar mass of the structure shown. Blank lines part the entries; values can stand above or below the compound they belong to. Active and inactive are the calls of the source. No cut-off for these calls is given here.

Tests used:
Sortase A = molecular target: T1, Sortase A (Staphylococcus aureus, UniProt Q9S446); test: Inhibition of Staphylococcus aureus sortase A using dabcyl-QALPETGEE-edans as substrate incubated for 1 hr prior to substrate addition measured at 1 min interval for 1 hr by FRET analysis
T1 sequence (Q9S446 whole entry): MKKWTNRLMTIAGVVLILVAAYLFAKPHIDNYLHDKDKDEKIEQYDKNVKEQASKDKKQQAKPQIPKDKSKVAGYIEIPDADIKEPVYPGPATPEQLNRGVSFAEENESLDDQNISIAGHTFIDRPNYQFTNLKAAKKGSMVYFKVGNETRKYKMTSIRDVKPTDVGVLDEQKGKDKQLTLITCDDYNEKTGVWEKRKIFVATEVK
Outline: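 Recombinant S. aureus SrtA catalytic domain (residues 1–59 deleted, C-terminal His6; E. coli BL21(DE3), Ni-NTA then gel filtration), 10 µM, preincubated 1 h at 37 °C with increasing inhibitor concentrations in 50 mM Tris-HCl pH 7.5, 5 mM CaCl2, 150 mM NaCl; then 20 µM substrate added. Fluorescence (ex 350/em 495 nm) read each minute for 1 h; progress curves constructed for IC50.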

[1] = Cytotoxicity against Swiss mouse NIH/3T3 cells after 48 hrs by MTT assay; assay type: cell-based; conditions: NIH3T3, 48 h
Outline: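 NIH 3T3 fibroblasts were seeded in DMEM with 10% FCS and rested 24 h, then exposed to graded compound concentrations for 48 h. Medium was replaced with phenol-red-free medium plus 1 mM MTT for 3 h, then 1% SDS–HCl was added for 4 h. A570 was read. IC50 was the 50% proliferation inhibition versus untreated control, from nonlinear dose–response regression.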

[2] = tested on: Staphylococcus epidermidis; test: Antibacterial activity against Staphylococcus epidermidis ATCC 12228 after 24 hrs by broth dilution method; assay type: functional; conditions: ATCC 12228, 24 h
Outline: (§1)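 Broth microdilution, 0.1–500 µg/mL in Mueller Hinton broth for S. aureus and S. epidermidis and Luria Bertani broth for E. coli. Inoculum was log-phase culture at OD600 0.1, incubated 24 h at 37 °C, with growth read as A600. Triplicates, repeated three times.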

Escherichia coli = test: Antibacterial activity against Escherichia coli ATCC 25922 after 24 hrs by broth dilution method; assay type: functional; conditions: ATCC 25922, 24 h; outline: as §1
Staphylococcus aureus = test: Antibacterial activity against Staphylococcus aureus ATCC 25904 after 24 hrs by broth dilution method; assay type: functional; conditions: ATCC 25904, 24 h; outline: as §1
[3] = molecular target: T2, Sortase A (Staphylococcus aureus) (UniProt Q9S446); test: Irreversible binding affinity to Staphylococcus aureus sortase A by 15N-1H HSQC NMR spectroscopy
T2 sequence (whole entry): T1 sequence (Q9S446 whole entry)
Outline: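 2D 15N–1H HSQC used 15N-labelled SrtAΔN59-6His (E. coli BL21(DE3), M9 with 15N-ammonium) at 0.3 mM. Buffer was 20 mM sodium acetate, 50 mM NaCl, 10 mM CaCl2, pH 6.0, 6% D2O. Inhibitor (100 mM stock in DMSO-d6) was added stepwise with a spectrum after each addition. Reversibility was checked by HSQC after dialysis against NMR buffer (100-fold dilution).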

Compound: O=C(CCn1sc2cccc(F)c2c1=O)NNC(=O)C12CC3CC(CC(C3)C1)C2
IC50 (Sortase A; read-out: IC50): 3.39 µM | IC50 [1]: 1.67 µM | MIC [2]: 19.2 µM (≈ 8 µg/mL) | MIC (Escherichia coli): > 1200 µM | MIC (Staphylococcus aureus): 38.3 µM (≈ 16 µg/mL)

Compound: CC12CC3(C)CC(O)(C1)CC(NC(=O)Cn1sc4ccccc4c1=O)(C2)C3
IC50 (Sortase A; read-out: IC50): 3.87 µM | IC50 [1]: 1.33 µM | MIC [2]: 20.7 µM (≈ 8 µg/mL) | MIC (Escherichia coli): > 1290 µM | MIC (Staphylococcus aureus): 20.7 µM (≈ 8 µg/mL)

Compound: O=C(CCn1sc2ccccc2c1=O)NNC(=O)C12CC3CC(CC(C3)C1)C2
IC50 (Sortase A; read-out: IC50): 4.22 µM | IC50 [1]: 12.2 µM | MIC [2]: 10 µM (≈ 4 µg/mL) | MIC (Escherichia coli): > 1250 µM | MIC (Staphylococcus aureus): 20 µM (≈ 8 µg/mL)

Compound: CN(C)CCC(=O)c1ccc(Cl)c(Cl)c1
IC50 (Sortase A; read-out: IC50): 16.9 µM | IC50 [1]: 9.71 µM | MIC [2]: 56.6 µM (≈ 13.9 µg/mL) | MIC (Escherichia coli): > 1770 µM | MIC (Staphylococcus aureus): 113 µM (≈ 27.9 µg/mL)

Compound: O=C(Cn1sc2ccccc2c1=O)NC12CC3CC(CC(C3)C1)C2
IC50 (Sortase A; read-out: IC50): 6.11 µM | IC50 [1]: 1.27 µM | MIC [2]: 1.46 µM (≈ 0.5 µg/mL) | MIC (Escherichia coli): > 1500 µM | Activity [3]: Active | MIC (Staphylococcus aureus): 2.92 µM (≈ 1 µg/mL)

Compound: COC(=O)C12CC3CC(CC(NC(=O)CCn4sc5ccccc5c4=O)(C3)C1)C2
IC50 (Sortase A; read-out: IC50): 5.08 µM | IC50 [1]: 12.1 µM | MIC [2]: 19.3 µM (≈ 8 µg/mL) | MIC (Escherichia coli): > 1210 µM | MIC (Staphylococcus aureus): 38.6 µM (≈ 16 µg/mL)

Compound: CC12CC3CC(C)(C1)CC(NC(=O)CCn1sc4ccccc4c1=O)(C3)C2
IC50 (Sortase A; read-out: IC50): 4.62 µM | IC50 [1]: 4.23 µM | MIC [2]: 20.8 µM (≈ 8 µg/mL) | MIC (Escherichia coli): > 1300 µM | MIC (Staphylococcus aureus): 20.8 µM (≈ 8 µg/mL)

IC50 (Sortase A): Not Active | MIC [2]: > 2030 µM | MIC (Escherichia coli): > 2030 µM | MIC (Staphylococcus aureus): > 2030 µM
Compound: COC(=O)C12CC3CC(CC(N)(C3)C1)C2.Cl
IC50 [1]: 2290 µM

Compound: CC12CC3CC(C)(C1)CC(NC(=O)Cn1sc4ccccc4c1=O)(C3)C2
IC50 (Sortase A; read-out: IC50): 4.99 µM | IC50 [1]: 4.09 µM | MIC [2]: 43.2 µM (≈ 16 µg/mL) | MIC (Escherichia coli): > 1350 µM | MIC (Staphylococcus aureus): 86.4 µM (≈ 32 µg/mL)

IC50 (Sortase A): Not Active | MIC [2]: > 2660 µM | MIC (Escherichia coli): > 2660 µM | MIC (Staphylococcus aureus): > 2660 µM
Compound: Cl.NC12CC3CC(CC(C3)C1)C2 [AMANTADINE HYDROCHLORIDE]
IC50 [1]: 2290 µM

Compound: CC12CC3(C)CC(O)(C1)CC(NC(=O)CCn1sc4cccc(F)c4c1=O)(C2)C3
IC50 (Sortase A; read-out: IC50): 3.96 µM | IC50 [1]: 2.17 µM | MIC [2]: 38.2 µM (≈ 16 µg/mL) | MIC (Escherichia coli): > 1190 µM | MIC (Staphylococcus aureus): 38.2 µM (≈ 16 µg/mL)

Compound: O=C(CCn1sc2cccc(F)c2c1=O)NC12CC3CC(CC(C3)C1)C2
IC50 (Sortase A; read-out: IC50): 4.01 µM | IC50 [1]: 0.9 µM | MIC [2]: 10.7 µM (≈ 4 µg/mL) | MIC (Escherichia coli): > 1340 µM | MIC (Staphylococcus aureus): 85.5 µM (≈ 32 µg/mL)

Compound: CC12CC3(C)CC(O)(C1)CC(NC(=O)CCn1sc4ccccc4c1=O)(C2)C3
IC50 (Sortase A; read-out: IC50): 7.06 µM | IC50 [1]: 7.52 µM | MIC [2]: 40 µM (≈ 16 µg/mL) | MIC (Escherichia coli): > 1250 µM | MIC (Staphylococcus aureus): 40 µM (≈ 16 µg/mL)

Compound: O=C(CCn1sc2ccccc2c1=O)NC12CC3CC(CC(O)(C3)C1)C2
IC50 (Sortase A; read-out: IC50): 6.44 µM | IC50 [1]: 7.13 µM | MIC [2]: 85.9 µM (≈ 32 µg/mL) | MIC (Escherichia coli): > 1340 µM | MIC (Staphylococcus aureus): 43 µM (≈ 16 µg/mL)

Compound: O=C(CCn1sc2ccccc2c1=O)NC12CC3CC(CC(C3)C1)C2
IC50 (Sortase A; read-out: IC50): 3.81 µM | IC50 [1]: 5.95 µM | MIC [2]: 5.61 µM (≈ 2 µg/mL) | MIC (Escherichia coli): > 1400 µM | MIC (Staphylococcus aureus): 22.4 µM (≈ 8 µg/mL)

IC50 (Sortase A): Not Active | MIC [2]: > 1540 µM | MIC (Escherichia coli): > 1540 µM | MIC (Staphylococcus aureus): > 1540 µM
Compound: O=C(CN1Cc2ccccc2C1=O)NC12CC3CC(CC(C3)C1)C2
IC50 [1]: 263 µM

Compound: CC12CC3CC(C)(C1)CC(NC(=O)CCn1sc4cccc(F)c4c1=O)(C3)C2
IC50 (Sortase A; read-out: IC50): 4.07 µM | IC50 [1]: 9.89 µM | MIC [2]: 2.48 µM (≈ 0.998 µg/mL) | MIC (Escherichia coli): > 1240 µM | MIC (Staphylococcus aureus): 39.7 µM (≈ 16 µg/mL)

Compound: O=C(Cn1sc2ccccc2c1=O)NNC(=O)C12CC3CC(CC(C3)C1)C2
IC50 (Sortase A; read-out: IC50): 3.8 µM | IC50 [1]: 14.4 µM | MIC [2]: 10.4 µM (≈ 4 µg/mL) | MIC (Escherichia coli): > 1300 µM | MIC (Staphylococcus aureus): 41.5 µM (≈ 16 µg/mL)

MIC [2]: > 2960 µM | MIC (Escherichia coli): > 2960 µM | MIC (Staphylococcus aureus): > 2960 µM
Compound: C=CS(=O)(=O)c1ccccc1 [(ETHENYLSULFONYL)BENZENE]
IC50 [1]: 7.91 µM

Compound: O=C(O)CCn1sc2ccccc2c1=O
IC50 (Sortase A; read-out: IC50): 12.8 µM | IC50 [1]: 21.8 µM | MIC [2]: 287 µM (≈ 64 µg/mL) | MIC (Escherichia coli): 71.7 µM (≈ 16 µg/mL) | MIC (Staphylococcus aureus): 287 µM (≈ 64 µg/mL)

Compound: COC(=O)C12CC3CC(CC(NC(=O)CCn4sc5cccc(F)c5c4=O)(C3)C1)C2
IC50 (Sortase A; read-out: IC50): 5.06 µM | IC50 [1]: 8.02 µM | MIC [2]: 18.5 µM (≈ 8 µg/mL) | MIC (Escherichia coli): > 1160 µM | MIC (Staphylococcus aureus): 37 µM (≈ 16 µg/mL)

Compound: O=C(CCn1sc2cccc(F)c2c1=O)NC12CC3CC(CC(O)(C3)C1)C2
IC50 (Sortase A; read-out: IC50): 6.26 µM | IC50 [1]: 1.34 µM | MIC [2]: 164 µM (≈ 64 µg/mL) | MIC (Escherichia coli): > 1280 µM | MIC (Staphylococcus aureus): 164 µM (≈ 64 µg/mL)
